Assay results published in ChEMBL document CHEMBL1127326, “Antitumor agents. 148. Synthesis and biological evaluation of novel 4 beta-amino derivatives of etoposide with better pharmacological profiles” (1994).
Values joined by “and” are separate entries in the source; they are usually repeats but may differ in a detail not shown here. Identical values can stand only once.

Assays:
Nucleic Acid = experiment: Percentage inhibition of cellular protein-DNA complex formation; format: functional; settings: Homo sapiens
[1] = target: DNA topoisomerase II (Homo sapiens) (UniProt P11388+Q02880); experiment: 50% inhibition of human DNA topoisomerase II; format: protein assay
Tumor Cell line [2] = experiment: Drug concentration required to inhibit total cell growth; format: functional, Homo sapiens; settings: read-out: Log TGI (converted)
In short: (§1)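 NCI panel of 54 human tumor lines from eight cancer types, mostly seeded at 20 000 cells/well. Cells were preincubated 24 h without drug, then exposed to five 10-fold dilutions for 48 h, fixed and stained with sulforhodamine B, and read spectrophotometrically. Versus control, GI50 (50% growth inhibition), TGI (0% growth) and LC50 (−50% growth) were calculated; mean graph midpoints average all lines.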

KB = experiment: Cytotoxicity against KB cells after a 3 day incubation; format: functional, Homo sapiens; settings: read-out: ID50 (the source's name)
In short: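 KB cells (parental ATCC line and resistant variants) exposed to drug at five concentrations […] for 3 days. ID50 is the concentration giving 50% reduction in cell number, derived from the degree of inhibition at the five concentrations.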

Tumor Cell line [3] = experiment: Drug molar concentration required to inhibit 50% of human tumor cell growth; format: functional; settings: Homo sapiens, Tumor Cell line; in short: as §1
Tumor Cell line [4] = experiment: Drug concentration required to cause 50% cell death; format: functional, Homo sapiens; settings: Homo sapiens, Tumor Cell line
In short: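 NCI in vitro panel of 54 human tumor cell lines from eight cancer types, mostly seeded at 20 000 cells/well and preincubated 24 h without drug. Five 10-fold dilutions were then added for a further 48 h. Cells were fixed in situ and stained with sulforhodamine B, and bound dye was read spectrophotometrically. LC50 (−50% growth versus control) was taken from five-point dose-response curves and reported as the log10 mean-graph midpoint across lines.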

SMILES: COc1cc([C@@H]2c3cc4c(cc3[C@@H](NCCCN(C)C)[C@H]3COC(=O)[C@H]23)OCO4)cc(OC)c1O [listing 1 of 2 here]
- Complex formation (Nucleic Acid): 179% and 186%
- ID50 [1]: 25 µM

SMILES: COc1cc([C@@H]2c3cc4c(cc3[C@@H](Nc3ccc(C(=O)O)cc3)[C@H]3COC(=O)[C@H]23)OCO4)cc(OC)c1O
- TGI (Tumor Cell line [2]): 15.8 µM
- IC50 (KB; Homo sapiens, KB, 72 h): > 4 µM
- GI50 (Tumor Cell line [3]): 8.51 µM

SMILES: COc1cc([C@@H]2c3cc4c(cc3[C@@H](NCCCN(C)C)[C@H]3COC(=O)[C@H]23)OCO4)cc(OC)c1O [listing 2 of 2 here]
- TGI (Tumor Cell line [2]; Homo sapiens, Tumor Cell line): 2.82 µM
- IC50 (KB): 1.15 µM
- GI50 (Tumor Cell line [3]): 0.55 µM
- LC50 (Tumor Cell line [4]): 13.5 µM

SMILES: CCOC(=O)N1CCC(N[C@@H]2c3cc4c(cc3[C@@H](c3cc(OC)c(O)c(OC)c3)[C@H]3C(=O)OC[C@@H]32)OCO4)CC1
- ID50 [1]: 25 µM

SMILES: COc1cc([C@@H]2c3cc4c(cc3[C@@H](NCCN3CCCCC3)[C@H]3COC(=O)[C@H]23)OCO4)cc(OC)c1O
- TGI (Tumor Cell line [2]; Homo sapiens, Tumor Cell line): 3.72 µM
- IC50 (KB; Homo sapiens, KB, 72 h): 1.6 µM
- GI50 (Tumor Cell line [3]): 0.427 µM
- LC50 (Tumor Cell line [4]): 36.3 µM
